These results are taken from ChEMBL document CHEMBL1132446, “Design, synthesis, and evaluation of Phe-Gly mimetics: heterocyclic building blocks for pseudopeptides” (J Med Chem, 1999).

For assay [1], the target named is T1, Mu-type opioid receptor (Rattus norvegicus, UniProt P33535). The assay is described as follows: The compound was tested for binding affinity towards rat Opioid receptor mu 1 by displacing [3H]DAMGO.
The next assay concerns the target Substance-P receptor (Rattus norvegicus, UniProt P14600). The assay is described as follows: Affinity for rat Tachykinin receptor 1 determined in displacement screening by using radioligand 3,4-[3H]-(L-Pro e2) SP.
The nature of assay [2]: Retention time of the compound. The procedure, abridged:
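Analytical reversed-phase HPLC on a C-18 column (8 × 100 mm), eluting with CH3CN/H2O/0.1% TFA gradients. The gradient differs by compound: 0-60% at 1 mL/min over 30 min, or 5-65%, 20-60% or 0-60% at 0.5 mL/min over 30 min.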

For assay [3], the target named is T1, Mu-type opioid receptor. The assay is described as follows: The compound was tested for binding affinity towards [3H]DAMGO, in rat Opioid receptor mu 1. The essentials:
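Rat whole-brain (minus cerebellum) membranes from sucrose homogenisation, differential centrifugation and hypotonic lysis, in 50 mM Tris-HCl pH 7.4. […] Incubation 30 min at 25 °C, ended by filtration on PEI-soaked GF-C filters. Triplicates, three experiments, IC50 as mean ± SEM.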

pIC50: −log10 of the molar value. Numbered stars: 1 amine (or outer) side, 2 acyl side, 3 side chain; on linkers, the order of the positions; unused ones are H or OH. Square brackets hold non-standard residues; d marks the D form. Peptide text beside a SMILES is read from it. X9 = O=C(Cc1nnc([C@H](Cc2ccccc2)N[*:1])[nH]1)[*:2]; X7 = O=C(c1nnc([C@H](Cc2ccccc2)N[*:1])[nH]1)[*:2]; X3 = O=C(c1nnc([C@H](Cc2ccccc2)N[*:1])o1)[*:2]; X4 = O=C(c1noc([C@H](Cc2ccccc2)N[*:1])n1)[*:2]

T1 sequence (P33535 whole entry): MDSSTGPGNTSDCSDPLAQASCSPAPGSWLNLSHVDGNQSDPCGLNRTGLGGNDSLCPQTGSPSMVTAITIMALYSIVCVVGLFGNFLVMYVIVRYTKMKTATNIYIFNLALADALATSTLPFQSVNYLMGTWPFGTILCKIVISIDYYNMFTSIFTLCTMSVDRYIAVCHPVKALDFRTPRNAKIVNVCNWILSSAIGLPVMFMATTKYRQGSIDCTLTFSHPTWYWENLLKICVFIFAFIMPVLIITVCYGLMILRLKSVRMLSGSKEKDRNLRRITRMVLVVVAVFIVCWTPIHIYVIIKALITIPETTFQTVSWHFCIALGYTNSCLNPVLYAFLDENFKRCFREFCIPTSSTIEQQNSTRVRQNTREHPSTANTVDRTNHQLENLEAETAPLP
Chain of Substance-P receptor (P14600 whole entry): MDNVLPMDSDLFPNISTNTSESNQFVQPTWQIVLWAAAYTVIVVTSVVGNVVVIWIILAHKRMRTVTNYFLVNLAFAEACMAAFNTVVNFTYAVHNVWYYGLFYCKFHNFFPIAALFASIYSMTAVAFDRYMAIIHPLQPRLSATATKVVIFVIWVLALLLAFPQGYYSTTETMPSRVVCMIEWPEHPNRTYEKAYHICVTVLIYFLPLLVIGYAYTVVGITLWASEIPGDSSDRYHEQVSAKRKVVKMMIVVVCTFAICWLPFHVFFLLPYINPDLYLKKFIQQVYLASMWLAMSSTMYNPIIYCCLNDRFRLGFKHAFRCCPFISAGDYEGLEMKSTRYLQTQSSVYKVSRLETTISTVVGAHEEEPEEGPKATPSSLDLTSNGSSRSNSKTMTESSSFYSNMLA

Consider `C[C@@H](NC(=O)[C@@H](N)Cc1ccc(O)cc1)C(=O)N[C@@H](Cc1ccccc1)c1nnc(C(=O)N[C@@H](Cc2ccc(O)cc2)C(=O)N2CCC[C@H]2C(=O)N[C@@H](CO)C(N)=O)o1`, for which the figures for the pIC50 at Mu-type opioid receptor [1] and at Substance-P receptor were 7.70 and < 6.00, respectively.
Consider `C[C@@H](NC(=O)[C@@H](N)Cc1ccc(O)cc1)C(=O)N[C@@H](Cc1ccccc1)c1nc(C(=O)N[C@@H](Cc2ccc(O)cc2)C(=O)N2CCC[C@H]2C(=O)N[C@@H](CO)C(N)=O)no1`, for which the pIC50 at Mu-type opioid receptor [1] is 7.77; at Substance-P receptor it was < 6.00.
In assay [2], `CCOC(=O)Cc1n[nH]c([C@H](Cc2ccccc2)NC(=O)OC(C)(C)C)n1` came in with a Retention time of 22.1 min.
In assay [2], `C[C@@H](NC(=O)[C@@H](N)Cc1ccc(O)cc1)C(=O)N[C@@H](Cc1ccccc1)c1nc(N[C@@H](Cc2ccc(O)cc2)C(=O)N2CCC[C@H]2C(=O)N[C@@H](CO)C(N)=O)no1` registered a Retention time of 22.7 min.
`C[C@@H](NC(=O)[C@@H](N)Cc1ccc(O)cc1)C(=O)N[C@@H](Cc1ccccc1)c1n[nH]c(N[C@@H](Cc2ccc(O)cc2)C(=O)N2CCC[C@H]2C(=O)N[C@@H](CO)C(N)=O)n1` had a Retention time in assay [2] of 20.6 min.
As to `C[C@@H](NC(=O)[C@@H](N)Cc1ccc(O)cc1)C(=O)N[C@@H](Cc1ccccc1)c1n[nH]c(CC(=O)N[C@@H](Cc2ccc(O)cc2)C(=O)N2CCC[C@H]2C(=O)N[C@@H](CO)C(N)=O)n1`, the pIC50 on Mu-type opioid receptor [1] was 7.68; on Substance-P receptor it was < 6.00.
As to `C[C@@H](NC(=O)[C@@H](N)Cc1ccc(O)cc1)C(=O)N[C@@H](Cc1ccccc1)c1n[nH]c(CN[C@@H](Cc2ccc(O)cc2)C(=O)N2CCC[C@H]2C(=O)N[C@@H](CO)C(N)=O)n1`, the Retention time in assay [2] was 20.2 min.
As to `CSCC[C@H](NC(=O)[C@H](CC(C)C)NC(=O)Cc1noc([C@H](Cc2ccccc2)NC(=O)[C@H](Cc2ccccc2)NC(=O)[C@H](CCC(N)=O)NC(=O)[C@H](CCC(N)=O)NC(=O)[C@@H]2CCCN2C(=O)[C@H](CCCCN)NC(=O)[C@@H]2CCCN2C(=O)[C@@H](N)CCCN=C(N)N)n1)C(N)=O` (stereo in doubt; form 2), at Substance-P receptor, the pIC50 was 6.51.
For `C[C@@H](NC(=O)[C@@H](N)Cc1ccc(O)cc1)C(=O)N[C@@H](Cc1ccccc1)c1nnc(CC(=O)N[C@@H](Cc2ccc(O)cc2)C(=O)N2CCC[C@H]2C(=O)N[C@@H](CO)C(N)=O)o1`, the results for the pIC50 at Mu-type opioid receptor [1] and at Substance-P receptor were 7.51 and < 6.00, respectively.
In the case of `CC(C)(C)OC(=O)N[C@@H](Cc1ccccc1)c1nc(CCO)no1`, the Retention time in assay [2] stood at 30.9 min.
Compound `C[C@@H](NC(=O)[C@@H](N)Cc1ccc(O)cc1)C(=O)N[C@@H](Cc1ccccc1)c1nnc(CN[C@@H](Cc2ccc(O)cc2)C(=O)N2CCC[C@H]2C(=O)N[C@@H](CO)C(N)=O)o1` showed a Retention time in assay [2] of 34 min.
Consider `CSCC[C@H](NC(=O)[C@H](CC(C)C)NC(=O)c1nnc([C@H](Cc2ccccc2)NC(=O)[C@H](Cc2ccccc2)NC(=O)[C@H](CCC(N)=O)NC(=O)[C@H](CCC(N)=O)NC(=O)[C@@H]2CCCN2C(=O)[C@H](CCCCN)NC(=O)[C@@H]2CCCN2C(=O)[C@@H](N)CCCNC(=N)N)o1)C(N)=O` (H-RPKPQQF[X3]LM-NH2), for which, on Substance-P receptor, the pIC50 is < 6.00.
Consider `C[C@@H](NC(=O)[C@@H](N)Cc1ccc(O)cc1)C(=O)N[C@@H](Cc1ccccc1)c1nnc(C(=O)N[C@@H](Cc2ccc(O)cc2)C(=O)N2CCC[C@H]2C(=O)N[C@@H](CO)C(N)=O)[nH]1`, for which the pIC50 was 6.31 on Mu-type opioid receptor [1] and < 6.00 on Substance-P receptor.
Regarding `CSCC[C@H](NC(=O)[C@H](CC(C)C)NC(=O)c1noc([C@H](Cc2ccccc2)NC(=O)[C@H](Cc2ccccc2)NC(=O)[C@H](CCC(N)=O)NC(=O)[C@H](CCC(N)=O)NC(=O)[C@@H]2CCCN2C(=O)[C@H](CCCCN)NC(=O)[C@@H]2CCCN2C(=O)[C@@H](N)CCCN=C(N)N)n1)C(N)=O` (H-RPKPQQF[X4]LM-NH2), the pIC50 on Substance-P receptor was < 6.00.
Take `CSCC[C@H](NC(=O)[C@H](CC(C)C)NC(=O)Cc1noc([C@H](Cc2ccccc2)NC(=O)[C@H](Cc2ccccc2)NC(=O)[C@H](CCC(N)=O)NC(=O)[C@H](CCC(N)=O)NC(=O)[C@@H]2CCCN2C(=O)[C@H](CCCCN)NC(=O)[C@@H]2CCCN2C(=O)[C@@H](N)CCCN=C(N)N)n1)C(N)=O` (stereo in doubt; form 1): on Substance-P receptor, the pIC50 is < 6.00.
Consider `CSCC[C@H](NC(=O)[C@H](CC(C)C)NC(=O)c1nnc([C@H](Cc2ccccc2)NC(=O)[C@H](Cc2ccccc2)NC(=O)[C@H](CCC(N)=O)NC(=O)[C@H](CCC(N)=O)NC(=O)[C@@H]2CCCN2C(=O)[C@H](CCCCN)NC(=O)[C@@H]2CCCN2C(=O)[C@@H](N)CCCNC(=N)N)[nH]1)C(N)=O` (H-RPKPQQF[X7]LM-NH2), for which the pIC50 at Substance-P receptor is < 6.00.
On to `C[C@@H](NC(=O)[C@@H](N)Cc1ccc(O)cc1)C(=O)NCC(=O)N(C)[C@@H](Cc1ccccc1)C(=O)NCCO` [DAMGO], for which the pIC50 on Substance-P receptor was < 6.00.
For the compound `C[C@@H](NC(=O)[C@@H](N)Cc1ccc(O)cc1)C(=O)N[C@@H](Cc1ccccc1)c1nnc(N[C@@H](Cc2ccc(O)cc2)C(=O)N2CCC[C@H]2C(=O)N[C@@H](CO)C(N)=O)o1`, the Retention time in assay [2] amounted to 22 min.
In the case of `C[C@@H](NC(=O)[C@@H](N)Cc1ccc(O)cc1)C(=O)N[C@@H](Cc1ccccc1)c1nc(CN[C@@H](Cc2ccc(O)cc2)C(=O)N2CCC[C@H]2C(=O)N[C@@H](CO)C(N)=O)no1`, in assay [2], the Retention time was 21 min.
For `C[C@@H](NC(=O)[C@@H](N)Cc1ccc(O)cc1)C(=O)N[C@@H](Cc1ccccc1)C(=O)NCC(=O)N[C@@H](Cc1ccc(O)cc1)C(=O)N1CCC[C@H]1C(=O)N[C@@H](CO)C(N)=O` [DERMORPHIN], the pIC50 at Mu-type opioid receptor [3] is 8.21; on Substance-P receptor, < 6.00.
For the compound `C[C@@H](NC(=O)[C@@H](N)Cc1ccc(O)cc1)C(=O)N[C@@H](Cc1ccccc1)c1nc(CC(=O)N[C@@H](Cc2ccc(O)cc2)C(=O)N2CCC[C@H]2C(=O)N[C@@H](CO)C(N)=O)no1`, the pIC50 at Mu-type opioid receptor [1] was 7.92; at Substance-P receptor, < 6.00.
In the case of `CSCC[C@H](NC(=O)[C@H](CC(C)C)NC(=O)Cc1nnc([C@H](Cc2ccccc2)NC(=O)[C@H](Cc2ccccc2)NC(=O)[C@H](CCC(N)=O)NC(=O)[C@H](CCC(N)=O)NC(=O)[C@@H]2CCCN2C(=O)[C@H](CCCCN)NC(=O)[C@@H]2CCCN2C(=O)[C@@H](N)CCCNC(=N)N)[nH]1)C(N)=O` (H-RPKPQQF[X9]LM-NH2), the pIC50 at Substance-P receptor is < 6.00.
